Measured values reported in ChEMBL document CHEMBL1135883, “A comprehensive study of the active site residues of DT-diaphorase: rational design of benzimidazolediones as DT-diaphorase substrates” (J Med Chem, 2002).

What was measured:
[1] = target: NAD(P)H dehydrogenase [quinone] 1 (Homo sapiens) (UniProt P15559); assay: Ratio Kcat/Km provides the apparent second-order rate constant of the enzymatic transformation of DT-Diaphorase
How it was run: (§1)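 Recombinant human DT-diaphorase (1.4 × 10^-9 M final) with NADH (0.3 mM final) and quinone substrate (1.3 × 10^-6 to 6.7 × 10^-5 M final; 4.0 mM DMSO stock) in 0.05 M Tris pH 7.4. Anaerobic Thunberg cuvettes, argon-purged 20 min, 30 °C. Initial rates from 336 nm absorbance over 10 min. Δε from absorbance before and after complete reduction. kcat and Km from Lineweaver–Burke plot.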

[2] = target: NAD(P)H dehydrogenase [quinone] 1 (Homo sapiens) (UniProt P15559); assay: Evaluated for the kinetic parameter (Kcat) using recombinant DT-Diaphorase, value calculated from Lineweaver-Burke plot; how it was run: as §1
[3] = target: NAD(P)H dehydrogenase [quinone] 1 (Homo sapiens) (UniProt P15559); assay: The ratio Kcat/Km provides the apparent second-order rate constant of the enzymatic transformation DT-Diaphorase; how it was run: as §1

Sequence of NAD(P)H dehydrogenase [quinone] 1 (Homo sapiens) (P15559 whole entry): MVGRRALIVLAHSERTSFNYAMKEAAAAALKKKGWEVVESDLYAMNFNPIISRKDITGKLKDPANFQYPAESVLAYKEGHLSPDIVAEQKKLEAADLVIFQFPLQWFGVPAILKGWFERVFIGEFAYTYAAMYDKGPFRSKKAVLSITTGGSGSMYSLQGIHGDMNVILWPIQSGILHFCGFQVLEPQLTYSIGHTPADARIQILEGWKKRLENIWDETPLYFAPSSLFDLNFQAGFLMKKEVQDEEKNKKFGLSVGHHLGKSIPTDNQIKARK

Structure (SMILES)	k cat/Km [1]	k cat [2]	k cat/Km [3]
CC1=C(N2CC2)C(=O)c2nc3n(c2C1=O)CC[C@@H]3N	1.39e+06 M⁻¹ s⁻¹	2.64 s⁻¹	
CC1=C(N2CC2)C(=O)c2nc3n(c2C1=O)CCC[C@@H]3N		2.97 s⁻¹	188000 M⁻¹ s⁻¹
COCC(=O)O[C@@H]1CCn2c1nc1c2C(=O)C(C)=C(NC(C)=O)C1=O		4.84 s⁻¹	40000 M⁻¹ s⁻¹
CC1=C(N2CC2)C(=O)c2nc3n(c2C1=O)CCC[C@H]3N	106000 M⁻¹ s⁻¹	4.92 s⁻¹	
O=C1c2nc3n(c2C(=O)c2c1nc1n2CCCC1)CCCC3	1.45e+06 M⁻¹ s⁻¹	3.74 s⁻¹	
CC1=C(N2CC2)C(=O)c2nc3n(c2C1=O)CC[C@H]3NC(=O)N(C)C	2.13e+06 M⁻¹ s⁻¹	9.56 s⁻¹	
CC(=O)NC1=C(C)C(=O)c2c(nc3n2CC[C@H]3OC(C)=O)C1=O	154000 M⁻¹ s⁻¹	3.81 s⁻¹	
CC1=C(N2CC2)C(=O)c2nc3n(c2C1=O)CC[C@H]3N	640000 M⁻¹ s⁻¹	3.26 s⁻¹	
CC(=O)N[C@@H]1CCn2c1nc1c2C(=O)C(C)=C(N2CC2)C1=O		1.47 s⁻¹	920000 M⁻¹ s⁻¹
CC1=C(N2CC2)C(=O)c2nc3n(c2C1=O)CC[C@@H]3NC(=O)N(C)C	940000 M⁻¹ s⁻¹	3.96 s⁻¹	
CC(=O)N[C@H]1CCn2c1nc1c2C(=O)C(C)=C(N2CC2)C1=O	520000 M⁻¹ s⁻¹	1.87 s⁻¹	
CC1=C(N2CC2)C(=O)c2nc3n(c2C1=O)CC[C@@H]3NC(N)=O		2.4 s⁻¹	1.2e+06 M⁻¹ s⁻¹
CC1=C(N2CC2)C(=O)c2nc3n(c2C1=O)CC[C@H]3NC(N)=O	890000 M⁻¹ s⁻¹	2.7 s⁻¹	
O=C1c2nc3n(c2C(=O)c2c1nc1n2CCC1)CCC3		3.81 s⁻¹	118000 M⁻¹ s⁻¹
COCC(=O)O[C@H]1CCn2c1nc1c2C(=O)C(C)=C(NC(C)=O)C1=O	69000 M⁻¹ s⁻¹	1.74 s⁻¹	
CC(=O)NC1=C(C)C(=O)c2c(nc3n2CC[C@@H]3OC(C)=O)C1=O	472000 M⁻¹ s⁻¹	3.85 s⁻¹	
